Experimental data of several laboratories.
Protocols differ between the studies behind these lines.
CDK7 with cyclin H: Cyclin-dependent kinase 7, with cyclin H (CDK7, Homo sapiens, UniProt P50613)
HTR1B: 5-hydroxytryptamine receptor 1B (HTR1B, Homo sapiens, UniProt P28222)

SMILES | target | assay | setting | inhibition [%]
Nc1nccc(-c2c[nH]c3ccc(Br)cc23)n1 | CDK7 with cyclin H | enzyme activity, inhibitor, ADP detection | 10 µM | -32
CCN(Cc1ccccc1C(F)(F)F)C(=O)C1CCN(S(=O)(=O)c2ccc3[nH]ncc3c2)CC1 | Prostaglandin E2 receptor EP4 subtype (PTGER4, Homo sapiens, UniProt P35408) | ligand displacement, radioligand | 10 µM | 33
CC(/C=C/C=C(\C)C(=O)O)=C\C=C\C=C(C)\C=C\C=C(/C)C(=O)O | CDK7 with cyclin H | enzyme activity, inhibitor, ADP detection | 10 µM | 38.3
CC(=O)c1nn(CC(=O)N2C[C@H](F)C[C@H]2C(=O)Nc2cccc(Br)n2)c2ccc(-c3cnc(C)nc3)cc12 | Prothrombin (F2, Homo sapiens, UniProt P00734) | enzyme activity, inhibitor | 10 µM | 1.2
N#Cc1cc(Cn2c(N3CCCC3)nc3ccccc32)ccc1F | HTR1B | ligand displacement, radioligand | 10 µM | -19.3
COc1c(C(=O)/C=C(\O)c2ccccc2)ccc2occc12 | CDK7 with cyclin H | enzyme activity, inhibitor, ADP detection | 10 µM | -26
Oc1cccc(Nc2nc(-c3ccc(F)cc3F)cs2)c1 | Calcitonin-gene-related peptide receptor, CALCRL/RAMP1 (Homo sapiens, UniProt O60894+Q16602) | cell-free assay | 10 µM | 3
CCN(CC)c1ccc(C2Nc3ccc(C(=O)c4ccccc4)cc3NC3=C2C(=O)CC(C)(C)C3)cc1 (stereo not shown) | HTR1B | ligand displacement, radioligand | 10 µM | 6
O=c1cc(-c2ccccc2)oc2c1ccc1ccccc12 | CDK7 with cyclin H | enzyme activity, inhibitor, ADP detection | 10 µM | 29.9
COc1cc(NC(C)=O)c(Cl)cc1C(=O)Nc1nccs1 | HTR1B | ligand displacement, radioligand | 10 µM | -0.8
CC(CN(C)C)C(Oc1cccc2ccccc12)c1cccs1 (stereo not shown) | Sodium-dependent dopamine transporter (Slc6a3, Rattus norvegicus, UniProt P23977) | ligand displacement, radioligand | 10 µM, cell membranes | < 70
CC1=C(/C=C/C(C)=C/C=C/C(C)=C/C=C/C=C(C)/C=C/C=C(C)/C=C/C2=C(C)CCCC2(C)C)C(C)(C)CCC1 | CDK7 with cyclin H | enzyme activity, inhibitor, ADP detection | 10 µM | 19.7
O=C(c1ccc(Cl)cc1)N(Cc1ccccc1)C1CCCCC1 | HTR1B | ligand displacement, radioligand | 10 µM | -11.5
CCN(c1cc(C#CCN2CCOCC2)cc(C(=O)NCc2c(C)cc(C)[nH]c2=O)c1C)[C@H]1CC[C@H](N(C)CCOC)CC1 | Histone-lysine N-methyltransferase EHMT2 (EHMT2, Homo sapiens, UniProt Q96KQ7) | enzyme activity, inhibitor | 1 µM | 7
O=C(CSc1nc2nccnc2c(=O)n1CCc1ccccc1)Nc1nccs1 | Phosphatidylinositol 4-phosphate 5-kinase type-1 beta (PIP5K1B, Homo sapiens, UniProt O14986) | enzyme activity, inhibitor | 10 µM | 13
CN(C)C1CCN(CC#Cc2nn(C3CCCC3)c3nc(NCc4ccccc4)ncc23)C1 (stereo not shown) | Tyrosine-protein kinase SYK (SYK, Homo sapiens, UniProt P43405) | enzyme activity, inhibitor, FRET | 1 µM | 0
